Reference: PMC2895358 (Journal of Medicinal Chemistry, 2010)

What was measured:
[1] = target: T1, cruzain (Trypanosoma cruzi, UniProt P25779); experiment: Cruzain inhibition assay; format: biochemical; conditions: for time-dependence of cruzain inhibition over incubation: incubation 0 to 240 min, 1 μM of 8, 10 μM of 11, 10 uM of 4, 100 uM of 5
[2] = target: T1, cruzain; experiment: LC/MS stability of compounds in the presence or absence of cruzain; format: physicochemical; conditions: for behaviour as cruzain substrate: LC/MS and time-dependence assay
Method in brief: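 Test compound solutions in 2 mM Bis Tris pH 5.8, with or without 100 nM cruzain, analysed by LC/MS at time points from 30 min to 24 h, with elution monitored at 254 nm, to detect degradation and whether cruzain catalyses it. In a separate run, cruzain activity was followed after incubation with test compound (1 or 10 μM) from 0 to 240 min.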

[3] = target: T1, cruzain; experiment: In vitro activity of compound 11 and representative analogues against cruzain; format: biochemical

T1 sequence (P25779 123-337 limits assumed): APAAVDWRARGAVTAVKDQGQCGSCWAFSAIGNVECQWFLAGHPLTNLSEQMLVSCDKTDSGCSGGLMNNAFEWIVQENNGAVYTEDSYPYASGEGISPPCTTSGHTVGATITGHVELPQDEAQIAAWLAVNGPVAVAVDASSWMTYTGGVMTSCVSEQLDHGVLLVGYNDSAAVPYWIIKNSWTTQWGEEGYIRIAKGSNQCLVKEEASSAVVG

Structure (SMILES)	Ki [1] [nM]	behaviour as cruzain substrate [2]	time-dependence of cruzain inhibition over incubation [1]	IC50 [3] [nM]	stability by LC/MS in the absence of cruzain ([2]; 2 mM Bis Tris pH 5.8, no cruzain, one day)
COc1ccc(Cl)cc1NC(=O)COC(=O)C(CC(C)C)N1C(=O)C2CC=CCC2C1=O (stereo not drawn) [Compound 4]	1600	did not behave as substrates	–	–	–
CC(C)C(NC(=O)c1ccco1)C(=O)NCC(c1ccco1)N1CCCCC1 (stereo not drawn) [Compound 5]	–	did not behave as substrates	–	–	–
O=C(CNC(=O)c1ccccc1)OC(C(=O)Nc1cc(C(F)(F)F)ccc1Cl)c1ccccc1 (stereo not drawn) [Compound 8]	65	–	clear time-dependent effect	–	–
O=C(CNC(=O)c1ccc(Cl)cc1)OC(C(=O)Nc1ccc(Cl)cc1C(F)(F)F)c1ccccc1 (stereo not drawn) [Compound 11]	–	identified as a cruzain substrate	clear time-dependent effect	260	still observed in solution even after one day of incubation
